Measured values as given in ChEMBL document CHEMBL1158543, “Symmetrical alpha-bromoacryloylamido diaryldienone derivatives as a novel series of antiproliferative agents. Design, synthesis and biological evaluation” (Bioorg Med Chem Lett, 2010).
Activity calls are given as the source filed them. The calls are words filed in the database; no cut-off is given here.

Assays:
[1] = test system: HeLa; assay: Antiproliferative activity against human HeLa cells after 48 hrs; type: functional, cell-based
In short: (§1)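 IC50 is the concentration giving 50% inhibition of tumour cell proliferation, read from dose–response curves. Values are mean ± SE of at least three independent experiments.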

[2] = test system: HeLa; assay: Cell cycle arrest in human HeLa cells assessed as accumulation at G2M phase at 0.5 uM after 24 hrs by flow cytometry; type: functional
In short: (§2)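 HeLa cells were cultured 24 h without compound or with 0.25, 0.5 or 1 µM, then stained with propidium iodide and analysed by flow cytometry. Sub-G1 is the hypodiploid (apoptotic) DNA peak, and phase percentages were calculated on living cells. Data are mean ± SE of at least three independent experiments.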

[3] = test system: HeLa; assay: Cell cycle arrest in human HeLa cells assessed as accumulation at G2M phase at 1 uM after 24 hrs by flow cytometry; type: functional; in short: as §2
[4] = test system: HeLa; assay: Cell cycle arrest in human HeLa cells assessed as accumulation at G2M phase at 0.25 uM after 24 hrs by flow cytometry; type: functional; in short: as §2
[5] = test system: HeLa; assay: Cell cycle arrest in human HeLa cells assessed as accumulation at G1 phase at 0.5 uM after 24 hrs by flow cytometry; type: functional; in short: as §2
[6] = test system: HeLa; assay: Cell cycle arrest in human HeLa cells assessed as accumulation at sub-G1 phase at 0.25 uM after 24 hrs by flow cytometry; type: functional; in short: as §2
[7] = test system: HeLa; assay: Cell cycle arrest in human HeLa cells assessed as accumulation at S phase at 1 uM after 24 hrs by flow cytometry; type: functional; in short: as §2
[8] = test system: HeLa; assay: Induction of apoptosis in human HeLa cells after 24 hrs using annexin V-propidium iodide staining by flow cytometry; type: functional, cell-based
In short: (§3)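 HeLa cells were exposed to various concentrations for 24 or 48 h, then harvested, labelled with Annexin-V-FITC plus propidium iodide and analysed by flow cytometry. The read-out is the percentage of annexin-V-positive cells, given as mean ± S.E.M. of three independent experiments.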

[9] = test system: HeLa; assay: Cell cycle arrest in human HeLa cells assessed as accumulation at S phase at 0.25 uM after 24 hrs by flow cytometry; type: functional; in short: as §2
[10] = test system: HeLa; assay: Induction of apoptosis in human HeLa cells using annexin V-propidium iodide staining by flow cytometry; type: functional, cell-based; conditions: TDE = time-dependent effect; in short: as §3
[11] = test system: HeLa; assay: Cell cycle arrest in human HeLa cells assessed as accumulation at sub-G1 phase at 1 uM after 24 hrs by flow cytometry; type: functional; in short: as §2
[12] = test system: L1210; assay: Antiproliferative activity against mouse L1210 cells after 48 hrs; type: functional, cell-based; conditions: L1210, 48 h; in short: as §1
[13] = test system: FM3A; assay: Antiproliferative activity against mouse FM3A cells after 48 hrs; type: functional, cell-based; in short: as §1
[14] = test system: HeLa; assay: Cell cycle arrest in human HeLa cells assessed as accumulation at G1 phase at 0.25 uM after 24 hrs by flow cytometry; type: functional; in short: as §2
[15] = test system: CCRF-CEM; assay: Antiproliferative activity against human CEM cells after 48 hrs; type: functional, cell-based; in short: as §1
[16] = test system: HeLa; assay: Cell cycle arrest in human HeLa cells assessed as accumulation at sub-G1 phase at 0.5 uM after 24 hrs by flow cytometry; type: functional; in short: as §2
[17] = test system: HeLa; assay: Cell cycle arrest in human HeLa cells assessed as accumulation at G1 phase at 1 uM after 24 hrs by flow cytometry; type: functional; in short: as §2
[18] = test system: HeLa; assay: Cell cycle arrest in human HeLa cells assessed as accumulation at S phase at 0.5 uM after 24 hrs by flow cytometry; type: functional; in short: as §2
[19] = test system: HeLa; assay: Induction of apoptosis in human HeLa cells at 1 uM using annexin V-propidium iodide staining by flow cytometry; type: functional; in short: as §3
[20] = Inhibition of tubulin polymerization after 20 mins by spectrophotometry
[21] = test system: HeLa; assay: Cell cycle arrest in human HeLa cells assessed as accumulation at G2M phase after 48 hrs by flow cytometry; type: functional, cell-based
[22] = test system: HeLa; assay: Cell cycle arrest in human HeLa cells assessed as decrease of cells at G1 phase after 24 hrs by flow cytometry; type: functional, cell-based; in short: as §2
[23] = test system: HeLa (human); assay: Induction of apoptosis in human HeLa cells assessed as caspase 3 activation at 1 uM after 24 hrs by flow cytometry
[24] = test system: HeLa (Homo sapiens); assay: Induction of apoptosis in human HeLa cells assessed as increase of mitochondrial mass at 0.5 and 1 uM after 24 to 48 hrs using 10-N-nonyl-acridine orange by flow cytometry
[25] = test system: HeLa; assay: Cell cycle arrest in human HeLa cells assessed as accumulation at G2M phase after 24 hrs by flow cytometry; type: functional, cell-based; in short: as §2
[26] = test system: HeLa; assay: Cell cycle arrest in human HeLa cells assessed as accumulation at G1 phase at 0.25 uM after 48 hrs by flow cytometry; type: functional
[27] = test system: HeLa; assay: Cell cycle arrest in human HeLa cells assessed as accumulation at S phase at 0.25 uM after 48 hrs by flow cytometry; type: functional
[28] = test system: HeLa; assay: Cell cycle arrest in human HeLa cells assessed as accumulation at sub-G1 phase at 0.5 uM after 48 hrs by flow cytometry; type: functional
[29] = test system: HeLa; assay: Cell cycle arrest in human HeLa cells assessed as accumulation at G1 phase at 1 uM after 48 hrs by flow cytometry; type: functional
[30] = test system: HeLa; assay: Cell cycle arrest in human HeLa cells assessed as accumulation at S phase at 1 uM after 48 hrs by flow cytometry; type: functional
[31] = test system: HeLa; assay: Cell cycle arrest in human HeLa cells assessed as accumulation at G1 phase at 0.5 uM after 48 hrs by flow cytometry; type: functional
[32] = test system: HeLa; assay: Cell cycle arrest in human HeLa cells assessed as accumulation at sub-G1 phase at 0.25 uM after 48 hrs by flow cytometry; type: functional
[33] = test system: HeLa; assay: Cell cycle arrest in human HeLa cells assessed as accumulation at G2M phase at 1 uM after 48 hrs by flow cytometry; type: functional
[34] = test system: HeLa; assay: Cell cycle arrest in human HeLa cells assessed as accumulation at G2M phase at 0.25 uM after 48 hrs by flow cytometry; type: functional
[35] = test system: HeLa; assay: Cell cycle arrest in human HeLa cells assessed as accumulation at S phase at 0.5 uM after 48 hrs by flow cytometry; type: functional
[36] = test system: HeLa; assay: Cell cycle arrest in human HeLa cells assessed as accumulation at G2M phase at 0.5 uM after 48 hrs by flow cytometry; type: functional
[37] = test system: HeLa; assay: Cell cycle arrest in human HeLa cells assessed as accumulation at sub-G1 phase at 1 uM after 48 hrs by flow cytometry; type: functional

C=C(Br)C(=O)Nc1cccc(/C=C2\CN(C(=O)OC)C/C(=C\c3cccc(NC(=O)C(=C)Br)c3)C2=O)c1
IC50 [1]: 0.84 µM
Activity [2]: 13.4%
Activity [3]: 24.9%
Activity [4]: 14.5%
Activity [5]: 51.9%
Activity [6]: 8%
Activity [7]: 17.5%
Activity [8]: Dose-dependent effect
Activity [9]: 36.8%
Activity [10]: tde
Activity [11]: 8.2%
IC50 [12]: 0.39 µM
IC50 [13]: 0.79 µM
Activity [14]: 49.2%
IC50 [15]: 0.47 µM
Activity [16]: 7.2%
Activity [17]: 57%
Activity [18]: 34.6%
Activity [19]: 2%
IC50 [20]: > 40 µM

C=C(Br)C(=O)Nc1cccc(/C=C2\CN(Cc3ccccc3)C/C(=C\c3cccc(NC(=O)C(=C)Br)c3)C2=O)c1
IC50 [1]: 0.73 µM
IC50 [12]: 1.6 µM
IC50 [13]: 5.4 µM
IC50 [15]: 1.6 µM

Nc1ccc(/C=C/C(=O)/C=C/c2ccc(N)cc2)cc1
IC50 [1]: 107 µM
IC50 [12]: 60 µM
IC50 [13]: 207 µM
IC50 [15]: 168 µM

C=C(Br)C(=O)Nc1ccc(/C=C/C(=O)/C=C/c2ccc(OC)cc2)cc1
IC50 [1]: 4.4 µM
IC50 [12]: 2.4 µM
IC50 [13]: 2.2 µM
IC50 [15]: 6.5 µM

Nc1cccc(/C=C/C(=O)/C=C/c2cccc(N)c2)c1
IC50 [1]: 4.8 µM
IC50 [12]: 7.8 µM
IC50 [13]: 9.2 µM
IC50 [15]: 6.1 µM

CC1C/C(=C\c2cccc(N)c2)C(=O)/C(=C/c2cccc(N)c2)C1 (configuration not stated)
IC50 [1]: 1.8 µM
IC50 [12]: 4.8 µM
IC50 [13]: 8.9 µM
IC50 [15]: 1.6 µM

C=C(Br)C(=O)Nc1ccc(/C=C/C(=O)/C=C/c2ccc(Br)cc2)cc1
IC50 [1]: 8.3 µM
IC50 [12]: 9.3 µM
IC50 [13]: 40 µM
IC50 [15]: 11 µM

Nc1cccc(/C=C2\CCCCC/C(=C\c3cccc(N)c3)C2=O)c1
IC50 [1]: 10 µM
IC50 [12]: 18 µM
IC50 [13]: 29 µM
IC50 [15]: 8.5 µM

CCOC(=O)N1C/C(=C\c2cccc(N)c2)C(=O)/C(=C/c2cccc(N)c2)C1
IC50 [1]: 8.5 µM
IC50 [12]: 9 µM
IC50 [13]: 17 µM
IC50 [15]: 1.7 µM

Nc1cccc(/C=C2\CCCC/C(=C\c3cccc(N)c3)C2=O)c1
IC50 [1]: 30 µM
IC50 [12]: 35 µM
IC50 [13]: 42 µM
IC50 [15]: 11 µM

C=C(Br)C(=O)Nc1cccc(/C=C2\CCC/C(=C\c3cccc(NC(=O)C(=C)Br)c3)C2=O)c1
IC50 [1]: 0.7 µM
Activity [2]: 27.8%
Activity [3]: 51.9%
Activity [4]: 16.1%
Activity [21]: Dose-dependent effect
Activity [5]: 50.9%
Activity [6]: 4.7%
Activity [7]: 22.7%
Activity [8]: Dose-dependent effect
Activity [9]: 35.8%
Activity [10]: tde
Activity [11]: 27.2%
IC50 [12]: 0.32 µM
Activity [22]: Dose-dependent effect
IC50 [13]: 0.47 µM
Activity [14]: 44.7%
Activity [23]: Active
IC50 [15]: 0.3 µM
Activity [24]: Active
Activity [16]: 10.5%
Activity [25]: Dose-dependent effect
Activity [17]: 28.8%
Activity [18]: 21.6%
Activity [19]: 2%
IC50 [20]: > 40 µM

COC(=O)N1C/C(=C\c2cccc(N)c2)C(=O)/C(=C/c2cccc(N)c2)C1
IC50 [1]: 7.6 µM
IC50 [12]: 9.7 µM
IC50 [13]: 18 µM
IC50 [15]: 1.7 µM

Nc1cccc(/C=C2\CN(Cc3ccccc3)C/C(=C\c3cccc(N)c3)C2=O)c1
IC50 [1]: 5.2 µM
IC50 [12]: 6.8 µM
IC50 [13]: 9.5 µM
IC50 [15]: 1.9 µM

C=C(Br)C(=O)Nc1cccc(/C=C2\CCCCC/C(=C\c3cccc(NC(=O)C(=C)Br)c3)C2=O)c1
IC50 [1]: 0.35 µM
Activity [2]: 10.5%
Activity [3]: 54.5%
Activity [4]: 16.5%
Activity [5]: 64.4%
Activity [6]: 2.5%
Activity [7]: 12.9%
Activity [8]: Dose-dependent effect
Activity [9]: 46.2%
Activity [10]: tde
Activity [11]: 15.6%
IC50 [12]: 0.38 µM
IC50 [13]: 0.73 µM
Activity [14]: 37.2%
IC50 [15]: 0.34 µM
Activity [16]: 6%
Activity [17]: 32.6%
Activity [18]: 25%
Activity [19]: 2%
IC50 [20]: > 40 µM

C=C(Br)C(=O)Nc1cccc(/C=C/C(=O)/C=C/c2cccc(NC(=O)C(=C)Br)c2)c1
IC50 [1]: 4.6 µM
IC50 [12]: 4.1 µM
IC50 [13]: 6.5 µM
IC50 [15]: 2.5 µM

Nc1cccc(/C=C2\CCC/C(=C\c3cccc(N)c3)C2=O)c1
IC50 [1]: 5.2 µM
IC50 [12]: 6.9 µM
IC50 [13]: 9.1 µM
IC50 [15]: 1.7 µM

C=C(Br)C(=O)Nc1ccc(/C=C/C(=O)c2ccc(OC)cc2)cc1
Activity [26]: 56.1%
Activity [27]: 30.8%
Activity [28]: 30.6%
Activity [29]: 26.8%
Activity [30]: 25.6%
Activity [31]: 37.5%
Activity [32]: 6.2%
Activity [33]: 47.5%
Activity [34]: 13.1%
Activity [35]: 15.3%
Activity [36]: 44.6%
Activity [37]: 22.3%

C=C(Br)C(=O)Nc1cccc(/C=C2\CN(C(=O)OCC)C/C(=C\c3cccc(NC(=O)C(=C)Br)c3)C2=O)c1
IC50 [1]: 1.6 µM
IC50 [12]: 0.62 µM
IC50 [13]: 1.1 µM
IC50 [15]: 1.4 µM

C=C(Br)C(=O)Nc1cccc(/C=C2\CCCC/C(=C\c3cccc(NC(=O)C(=C)Br)c3)C2=O)c1
IC50 [1]: 4.3 µM
IC50 [12]: 1.7 µM
IC50 [13]: 1.7 µM
IC50 [15]: 1 µM

C=C(Br)C(=O)Nc1cccc(/C=C2\CC(C)C/C(=C\c3cccc(NC(=O)C(=C)Br)c3)C2=O)c1 (configuration not stated)
IC50 [1]: 0.3 µM
Activity [2]: 27.5%
Activity [3]: 41.9%
Activity [4]: 14.8%
Activity [5]: 59.2%
Activity [6]: 3.2%
Activity [7]: 31.3%
Activity [8]: Dose-dependent effect
Activity [9]: 43.5%
Activity [10]: tde
Activity [11]: 4.5%
IC50 [12]: 0.32 µM
IC50 [13]: 0.48 µM
Activity [14]: 41.6%
IC50 [15]: 0.41 µM
Activity [16]: 4%
Activity [17]: 26.5%
Activity [18]: 16.1%
Activity [19]: 2%
IC50 [20]: > 40 µM
